LEDGF integ inh = blocks HIV-1 LEDGF/p75-dependent DNA integration; TR-FRET IN-LEDGF/p75 DNA integration, Eu/Cy5; hit rate 0.64% among 370,000; inhibition, % at 3.7 µM;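 active means inhibition above the screen-wide mean plus 3 SD, cut at about 13% in these data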;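 further: signal is the Cy5 over europium emission ratio at 671 and 618 nm; 0% = plate median of compound wells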
UHRF1 MBD2 ctr = UHRF1 methyl-DNA binding inhibition | Q96T88 | UHRF1 binding to methylated oligo, TR-FRET | inhibition, % at 4.4 µM | hit rate 0.75% among 370,000 | AID 687016; in the data active means inhibition above about 21%;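 further: UHRF1 SRA domain binding a hemimethylated CpG hairpin DNA probe; 0% = median of test compound wells and 100% = reference inhibitor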
MBD2 inh = blocks human MBD2 binding to methylated DNA; Q9UBB5; TR-FRET, MBD2 binding to methylated oligonucleotide; inhibition, % at 4.4 µM; hit rate 0.31% among 370,000; AID 686964; in the data active means inhibition above about 13%
TDP2 absorb = TDP2 (human) inhibition, absorbance primary screen; O95551; recombinant TDP2, T5PNP hydrolysis, p-nitrophenol absorbance 415 nm; inhibition, % at 12.8 µM; hit rate 0.34% among 370,000; AID 720702;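 active means inhibition above the mean of all tested compounds plus 3 SD, set per campaign, cut at about 25% in these data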;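 further: 0% = DMSO with enzyme and 100% = buffer with substrate but no TDP2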
Target sequence (O95551 whole entry, looked up): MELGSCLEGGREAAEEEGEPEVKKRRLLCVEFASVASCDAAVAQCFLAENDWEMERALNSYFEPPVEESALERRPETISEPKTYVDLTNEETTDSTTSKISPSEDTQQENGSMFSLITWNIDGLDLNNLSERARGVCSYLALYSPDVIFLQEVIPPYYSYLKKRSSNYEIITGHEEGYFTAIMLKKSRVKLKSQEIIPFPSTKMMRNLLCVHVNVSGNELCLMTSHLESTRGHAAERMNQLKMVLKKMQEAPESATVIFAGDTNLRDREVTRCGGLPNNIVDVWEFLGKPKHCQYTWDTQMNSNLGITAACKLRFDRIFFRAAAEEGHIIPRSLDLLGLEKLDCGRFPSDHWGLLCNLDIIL
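Read-out basis: percent inhibition. System: recombinant human TDP2. Buffer or medium: Mg2+-containing Tris-HCl buffer, pH 7.5. Repeats: single replicate. Timing: reaction 2 h, 37 °C. Benchmarks: high control without enzyme, low control DMSO plus TDP2. Probe or stimulus: 5 mM T5PNP. Doses: 12.8 µM only. Measured by: epi absorbance of p-nitrophenol freed from T5PNP by hydrolysis.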
An asterisk follows results filed as active. An excerpt weighted towards active compounds, which were near 1.6% of everything screened.

SMILES	LEDGF integ inh	UHRF1 MBD2 ctr	MBD2 inh	TDP2 absorb
CN1CCCCC(NC(=O)CSc2ccccc2)C1=O (stereo not drawn)	-2	-1	-1	3
COc1ccc(S(=O)(=O)n2ccnc2)c2cccnc12	1	22*	-3	-7
Nc1ccc2c(c1)C(=O)Cc1ccccc1S2	0	49*	1	-6
CCN(CC)CCCNC(=O)c1cn(C)c2ccc(S(=O)(=O)N(C)C)cc2c1=O	6	27*	8	5
CC(=O)c1ccc(OCc2cc([N+](=O)[O-])cc3c2OCOC3)cc1	4	23*	-2	3
Cc1nnc(SCC(C)C)[nH]c1=O	2	22*	-5	7
O=C1/C(=C\c2ccco2)SC(=S)N1c1ccc(O)cc1	11	5	8	8
Cc1ccc(NC(=S)Nc2cccc3ccccc23)cc1	-5	0	0	-5
COCCNC(=S)Nc1ccc(Cl)c(Cl)c1	5	9	0	-1
CCc1cc(-c2nnn(CCC3COCCO3)c2CC)cc(CC)c1-c1cn(Cc2ccc3ccccc3c2)nn1 (stereo not drawn)	-3	65*	-1	-10
CC(=O)c1cc(-c2cccc(C(C)C)c2)c(=O)n2c1CCC2	4	-3	-8	4
Cc1ccc(S(=O)(=O)/N=C2/C=C(C3C(=O)CC(C)(C)CC3=O)C(=O)c3ccccc32)cc1	40*	4	-13	51*
CCCCNC(=O)C1c2ccccc2OCC(=O)N1C1CC1 (stereo not drawn)	4	21*	3	6
O=C(O)c1ccc(Nc2nc3ccccc3nc2NS(=O)(=O)c2cccs2)cc1	1	1	3	-10
NS(=O)(=O)c1cc(C(=O)NC2CCSc3ccccc32)ccc1Cl (stereo not drawn)	60*	102*	96*	73*
CCCNC(=O)c1cc2c(c(-c3cccc(-c4cc5ccccc5o4)c3)n1)[C@@H](CCO)N(C(=O)NC(C)C)C2	-4	28*	-5	-9
CC(C)c1ccc(S(=O)(=O)N2CCN(CC(=O)c3ccc(O)c(O)c3)CC2)cc1	36*	2	-5	0
Cc1c(-c2ccc(F)cc2)nc(N)c(C#N)c1-c1cccnc1	-6	-1	2	13
CC(C)c1ccc(/C=C2\C(=O)N(CCN3CCOCC3)C(=S)N2C)cc1	-1	22*	-3	12
O=C(NCC(c1cccs1)N1CCOCC1)c1cc([N+](=O)[O-])cc([N+](=O)[O-])c1 (stereo not drawn)	-1	1	7	6
O=C(Nc1cccc(O)c1)C(=O)Nc1ccccn1	0	68*	0	-1
COc1ccc(C2CC(=O)C(c3ccccc3C)=CN2Cc2ccccc2)cc1 (stereo not drawn)	-4	5	8	2
Cn1nc2c(c1C(=O)N1CCCC(C(=O)c3cc(F)ccc3F)C1)CCCC2 (stereo not drawn)	0	1	2	1
CC(C)[C@H](NC(=O)C1CCN(S(=O)(=O)c2ccc(F)cc2)CC1)C(=O)N1CCCC1	2	3	1	-7
O=C1CN(C(=O)CNCc2ccc(Cl)cc2)c2ccccc2N1	-1	62*	2	5
SMILES	LEDGF integ inh	UHRF1 MBD2 ctr	MBD2 inh	TDP2 absorb
O=c1cc(-c2ccccc2)[nH]n1-c1nc2ccccc2[nH]1	3	-4	0	6
CCCc1nc2c3ccccc3ccn2c1Cc1cccc(Cl)c1	-2	24*	11	-2
COc1ccc(Cc2c(-c3ccc(F)cc3)nc3ccc(C)cn23)c(C)c1	-2	21*	4	1
CCc1nc2c(c(=O)c3ccccc3n2C)c(=O)n1C1CCCCCC1	-2	59*	1	-6
CN(C)c1ccc(NC(=O)c2cn(-c3ccccc3)nc2-c2cccs2)cc1	-3	0	0	-5
Cc1ccc2nc(-c3ccc(O)c(O)c3)cn2c1	23*	1	-2	3
CC(C)[C@H]1/C(=C/C2CC2)N2C(=O)C[C@H](c3cccc(C(F)(F)F)c3)N=C2N1Cc1ccc2c(c1)OCO2	1	-1	-7	0
CCCc1nc2ccc(C)cn2c1Cc1ccccc1C(F)(F)F	0	24*	10	5
O=Cc1ccc(O)c(O)c1	-12	1	0	-7
Cc1cc(NC(=O)CSc2nc3cc(Cl)ccc3o2)no1	0	0	-1	9
N#CCC[C@@H]1CC[C@]2(CCCN(C(=O)c3ccc4ccccc4n3)C2)O1	4	-1	-5	-5
O=C(CCN=C1NS(=O)(=O)c2ccccc21)OCC(=O)c1ccccc1	1	32*	0	-1
Cc1cccc(N2CCN(C(=O)C3CCN(S(=O)(=O)N4CCOCC4)CC3)CC2C)c1 (stereo not drawn)	1	74*	2	-5
Cc1cc(NS(=O)(=O)c2ccc(NC(=O)CSc3nnc(-c4cnccn4)n3-c3ccccc3)cc2)nc(C)n1	1	1	0	-6
CC1=NN(c2ccccc2)C(=O)C1/C=C1/NC(=S)NC1=O (stereo not drawn)	-1	-5	-1	4
CN1CCN(C(=O)/C(=C/c2ccccc2Cl)NC(=O)c2ccccc2)CC1	45*	1	3	5
O=C(O)CSc1cc(NS(=O)(=O)c2ccc(Cl)cc2)c2ccccc2c1O	13	-5	-15	63*
CC(C)(C)c1csc(NC(=O)Cc2ccc(S(=O)(=O)N3CCOCC3)s2)n1	1	76*	-2	-3
Cc1ccc(C(=O)Nc2ccc(C(=O)O)cc2NC(=O)c2ccc(C)cc2)cc1	27*	0	2	-8
CCOC(=O)c1ccc(-n2[nH]c(-c3ccccc3)cc2=O)cc1	6	13	1	35*
CCOC(=O)c1c(-c2ccccc2)csc1NC(=O)C(C)NCc1ccco1 (stereo not drawn)	-3	2	5	4
Oc1c(CN2CCOCC2)cc(CN2CCOCC2)cc1CN1CCOCC1	-7	24*	3	3
CCCCN1C(=O)C(=O)NC[C@@H]1CC1CCCCC1	6	48*	10	-4
CCN1CCN(c2c(Cl)cccc2NC(=O)c2ccco2)CC1	5	23*	11	-1
CC(C)NC(=O)OC[C@H]1O[C@H](C#Cc2ccc(C(C)(C)C)cc2)C=C[C@H]1O	-1	0	5	-1
COc1ccccc1-c1ccc2c(c1)[C@@H]1C[C@H]3[C@@H](CN1CC2)[C@H](C)ON3C	2	1	-6	3

Compound activity as filed in PubChem.
